Measured values as given in ChEMBL document CHEMBL4229550, “An antimycobacterial pleuromutilin analogue effective against dormant bacilli” (Bioorg Med Chem, 2018).
Converted amounts (≈) assume the structure as drawn. The source made the active and inactive calls. The rule behind the calls is not given here.

Key:
Staphylococcus aureus [1] = assay: Antibacterial activity against Staphylococcus aureus incubated for 24 hrs under aerobic condition by MABA; format: functional; conditions: read-out: MIC100
How it was run: (§1)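 Resazurin was then added from a 0.08% stock for 1 h. MIC100 was the lowest concentration where the dye stayed blue (pink means growth). Absorbance was also read at 570 and 600 nm.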

Staphylococcus aureus [2] = assay: Antibacterial activity against Staphylococcus aureus BAA 2094 incubated for 24 hrs under aerobic condition by MABA; format: functional; conditions: BAA 2094, 24 h, read-out: MIC100; how it was run: as §1
Staphylococcus aureus [3] = assay: Antibacterial activity against Staphylococcus aureus BAA 1683 incubated for 24 hrs under aerobic condition by MABA; format: functional; conditions: BAA 1683, 24 h, read-out: MIC100
How it was run: (§2)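 Mid-log cultures at OD 0.5 were exposed to serial dilutions under aerobic conditions at 37 °C for 24 h. Resazurin was then added from a 0.08% stock for 1 h. MIC100 was the lowest concentration where the dye stayed blue (pink means growth). Absorbance was also read at 570 and 600 nm.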

Acinetobacter baumannii [4] = assay: Bactericidal activity against Acinetobacter baumannii ATCC 19606 incubated for 24 hrs under aerobic condition by MABA; format: functional; conditions: ATCC 19606 = CIP 70.34 = JCM 6841, 24 h
Klebsiella pneumoniae [5] = assay: Antibacterial activity against Klebsiella pneumoniae ATCC 12019 incubated for 24 hrs under aerobic condition by MABA; format: functional; conditions: ATCC 12019, 24 h, read-out: MIC100; how it was run: as §2
[6] = Selectivity index, ratio of IC50 for African green monkey Vero cells to MIC100 for replicating Mycobacterium tuberculosis H37Rv by MABA; format: toxicity; conditions: read-out: Selectivity Index
How it was run: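 Vero cells are cultured in EMEM with 10% FBS and exposed for 72 h to 0.78–200 µg/mL. Medium is switched to phenol-red-free EMEM, MTT is added, and formazan is read at 570 nm to give IC50. The selectivity index is Vero IC50 divided by the MABA MIC.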

Staphylococcus aureus [7] = assay: Bactericidal activity against Staphylococcus aureus incubated for 24 hrs under aerobic condition by MABA; format: functional
Bacillus subtilis [8] = assay: Antibacterial activity against Bacillus subtilis ATCC 6051 incubated for 24 hrs under aerobic condition by MABA; format: functional; conditions: ATCC 6051, 24 h, read-out: MIC100; how it was run: as §2
Enterococcus faecalis [9] = assay: Bactericidal activity against Enterococcus faecalis ATCC 349 incubated for 24 hrs under aerobic condition by MABA; format: functional; conditions: ATCC 349, 24 h
Enterococcus faecalis [10] = assay: Bactericidal activity against Enterococcus faecalis ATCC 19433 incubated for 24 hrs under aerobic condition by MABA; format: functional; conditions: ATCC 19433, 24 h
Streptococcus salivarius [11] = assay: Antibacterial activity against Streptococcus salivarius […] incubated for 24 hrs under aerobic condition by MABA; format: functional; conditions: read-out: MIC100; how it was run: as §1
Enterococcus faecalis [12] = assay: Antibacterial activity against Enterococcus faecalis ATCC 349 incubated for 24 hrs under aerobic condition by MABA; format: functional; conditions: ATCC 349, 24 h, read-out: MIC100; how it was run: as §2
[13] = Half life in Sprague-Dawley rat liver microsomes at 500 ng/ml preincubated for 5 mins followed by NADPH addition by C-MS/MS analysis; format: ADME, microsome
Staphylococcus aureus [14] = assay: Antibacterial activity against Staphylococcus aureus ATCC 25923 incubated for 24 hrs under aerobic condition by MABA; format: functional; conditions: ATCC 25923, 24 h, read-out: MIC100; how it was run: as §2
Staphylococcus aureus [15] = assay: Antibacterial activity against Staphylococcus aureus BAA 44 incubated for 24 hrs under aerobic condition by MABA; format: functional; conditions: BAA 44, 24 h, read-out: MIC100; how it was run: as §2
Staphylococcus aureus [16] = assay: Bactericidal activity against Staphylococcus aureus ATCC 25923 incubated for 24 hrs under aerobic condition by MABA; format: functional; conditions: ATCC 25923, 24 h
[17] = system: Mycolicibacterium smegmatis; assay: Antibacterial activity against Mycobacterium smegmatis; format: functional
Streptococcus pneumoniae [18] = assay: Bactericidal activity against Streptococcus pneumoniae ATCC 6301 incubated for 24 hrs under aerobic condition by MABA; format: functional; conditions: ATCC 6301, 24 h
Escherichia coli [19] = assay: Inhibition of protein translation/transcription in Escherichia coli S30 cell extract at 0.1 ug/ml using circular DNA with pBESTluc after 60 mins by luciferase reporter gene assay; format: functional
How it was run: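 Coupled transcription/translation used E. coli S30 extract, amino acid mix and premix, with the pBESTluc template carrying firefly luciferase under the tac promoter. Compounds were added in DMSO and reactions were started with DNA. Incubation was 60 min at 37 °C, stopped on ice, and luciferase was read after adding assay substrate.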

Streptococcus salivarius [20] = assay: Bactericidal activity against Streptococcus salivarius ATCC 6301 incubated for 24 hrs under aerobic condition by MABA; format: functional; conditions: ATCC 6301, 24 h
Clostridioides difficile = assay: Bactericidal activity against Clostridium difficile ATCC 700057 incubated for 24 hrs […] by MABA; format: functional; conditions: ATCC 700057, 24 h
[21] = system: Mycolicibacterium smegmatis; assay: Bactericidal activity against Mycobacterium smegmatis ATCC 607 incubated for 48 hrs under aerobic condition by MABA; format: functional; conditions: ATCC 607, 48 h
Klebsiella pneumoniae [22] = assay: Bactericidal activity against Klebsiella pneumoniae ATCC 12019 incubated for 24 hrs under aerobic condition by MABA; format: functional; conditions: ATCC 12019, 24 h
[23] = system: Mycolicibacterium smegmatis; assay: Antibacterial activity against Mycobacterium smegmatis ATCC 607 incubated for 48 hrs under aerobic condition by MABA; format: functional; conditions: ATCC 607, 48 h, read-out: MIC100
How it was run: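 Mid-log culture at OD 0.5 was incubated with serial dilutions aerobically at 37 °C for 48 h. Resazurin was then added from a 0.08% stock for 1 h. MIC100 was the lowest concentration that stayed blue; absorbance was also read at 570/600 nm.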

Staphylococcus aureus [24] = assay: Bactericidal activity against Staphylococcus aureus BAA 2094 incubated for 24 hrs under aerobic condition by MABA; format: functional; conditions: BAA 2094, 24 h
Staphylococcus aureus [25] = assay: Bactericidal activity against Staphylococcus aureus BAA 1683 incubated for 24 hrs under aerobic condition by MABA; format: functional; conditions: BAA 1683, 24 h
Escherichia coli [26] = assay: Antibacterial activity against Escherichia coli ATCC 10798 incubated for 24 hrs under aerobic condition by MABA; format: functional; conditions: ATCC 10798, 24 h, read-out: MIC100; how it was run: as §2
[27] = system: Mycobacterium tuberculosis; assay: Antibacterial activity against replicating Mycobacterium tuberculosis H37Rv incubated for 15 days under aerobic condition by MABA; format: functional; conditions: 360 h, read-out: MIC100
How it was run: (§3)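 Mtb H37Rv grown in 7H9/OADC at 37 °C with shaking to OD600 0.5. The 0.5-OD culture is exposed aerobically to serial dilutions for 15 days at 37 °C. Resazurin (0.02% stock) is then added for 4 h at 37 °C with shaking.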

Acinetobacter baumannii [28] = assay: Antibacterial activity against Acinetobacter baumannii ATCC 19606 incubated for 24 hrs under aerobic condition by MABA; format: functional; conditions: ATCC 19606 = CIP 70.34 = JCM 6841, 24 h, read-out: MIC100; how it was run: as §2
Enterococcus faecalis [29] = assay: Antibacterial activity against Enterococcus faecalis ATCC 19433 incubated for 24 hrs under aerobic condition by MABA; format: functional; conditions: ATCC 19433, 24 h, read-out: MIC100; how it was run: as §2
Staphylococcus aureus [30] = assay: Bactericidal activity against Staphylococcus aureus BAA 44 incubated for 24 hrs under aerobic condition by MABA; format: functional; conditions: BAA 44, 24 h
Bacillus subtilis [31] = assay: Bactericidal activity against Bacillus subtilis ATCC 6051 incubated for 24 hrs under aerobic condition by MABA; format: functional; conditions: ATCC 6051, 24 h
Streptococcus pneumoniae [32] = assay: Antibacterial activity against Streptococcus pneumoniae ATCC 6301 incubated for 24 hrs under aerobic condition by MABA; format: functional; conditions: ATCC 6301, 24 h, read-out: MIC100; how it was run: as §2
Escherichia coli [33] = assay: Bactericidal activity against Escherichia coli ATCC 10798 incubated for 24 hrs under aerobic condition by MABA; format: functional; conditions: ATCC 10798, 24 h
[34] = system: Mycobacterium tuberculosis; assay: Bactericidal activity against replicating Mycobacterium tuberculosis H37Rv incubated for 15 days under aerobic condition by MABA; format: functional; conditions: 360 h; how it was run: as §3

SMILES: C=C[C@]1(C)C[C@@H](OC(=O)CSC(C)(C)CNC(=O)[C@H](N)C(C)C)[C@]2(C)[C@H](C)CC[C@]3(CCC(=O)[C@H]32)[C@@H](C)[C@@H]1O [VALNEMULIN]
- MIC (Staphylococcus aureus [1]): 0.4 µg/mL (≈ 0.708 µM)
- MIC (Staphylococcus aureus [2]): > 25 µg/mL
- MIC (Staphylococcus aureus [3]): > 25 µg/mL
- MBC (Acinetobacter baumannii [4]): 6.25 µg/mL (≈ 11.1 µM)
- MIC (Klebsiella pneumoniae [5]): 12.5 µg/mL (≈ 22.1 µM)
- selectivity ratio [6]: 4.79
- MBC (Staphylococcus aureus [7]): 0.8 µg/mL (≈ 1.42 µM)
- MIC (Bacillus subtilis [8]): 12.5 µg/mL (≈ 22.1 µM)
- MBC (Enterococcus faecalis [9]): > 25 µg/mL
- MBC (Enterococcus faecalis [10]): 12.5 µg/mL (≈ 22.1 µM)
- MIC (Streptococcus salivarius [11]): 0.4 µg/mL (≈ 0.708 µM)
- MIC (Enterococcus faecalis [12]): > 25 µg/mL
- t1/2 [13]: 10 min
- MIC (Staphylococcus aureus [14]): > 25 µg/mL
- MIC (Staphylococcus aureus [15]): > 25 µg/mL
- MBC (Staphylococcus aureus [16]): > 25 µg/mL
- MIC [17]: 8 to 16 µg/mL (≈ 14.2 to 28.3 µM)
- MBC (Streptococcus pneumoniae [18]): > 25 µg/mL
- inhibition (Escherichia coli [19]): Active
- MBC (Streptococcus salivarius [20]): > 25 µg/mL
- MBC (Clostridioides difficile): 1.56 µg/mL (≈ 2.76 µM)
- MBC [21]: 25 µg/mL (≈ 44.3 µM)
- MBC (Klebsiella pneumoniae [22]): 25 µg/mL (≈ 44.3 µM)
- MIC [23]: 12.5 µg/mL (≈ 22.1 µM)
- MBC (Staphylococcus aureus [24]): > 25 µg/mL
- MBC (Staphylococcus aureus [25]): > 25 µg/mL
- MIC (Escherichia coli [26]): 12.5 µg/mL (≈ 22.1 µM)
- MIC [27]: 3.13 µg/mL (≈ 5.54 µM)
- MIC (Acinetobacter baumannii [28]): 4.69 µg/mL (≈ 8.3 µM)
- MIC (Enterococcus faecalis [29]): 6.25 µg/mL (≈ 11.1 µM)
- MBC (Staphylococcus aureus [30]): > 25 µg/mL
- MBC (Bacillus subtilis [31]): 25 µg/mL (≈ 44.3 µM)
- MIC (Streptococcus pneumoniae [32]): 12.5 µg/mL (≈ 22.1 µM)
- MBC (Escherichia coli [33]): > 25 µg/mL
- MBC [34]: 6.25 µg/mL (≈ 11.1 µM)
